Results as given in ChEMBL document CHEMBL2034842, “Synthesis, anti-Candida activity, and cytotoxicity of new (4-(4-iodophenyl)thiazol-2-yl)hydrazine derivatives” (Eur J Med Chem, 2012).
In brackets after ≈: the same amount, converted by molar mass.

Legend:
[1] = Antiproliferative activity against human Hep2 cells assessed as cell survival fraction at 0.5 ug/mL after 24 hrs by MTT assay; assay type: cell-based; settings: HEp-2 cells, read-out: Survival
How it was run: (§1)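 Hep2 (human laryngeal carcinoma) cells maintained in DMEM + 10% FBS + 1% pen/strep, 37 °C, 5% CO2. Seeded in triplicate at 1 × 10^5/well in serum-free medium and exposed 24 h at 37 °C to six compound concentrations (100–0.05). DMSO stock diluted in medium, final DMSO ≤0.5%. MTT reagent added for 2 h at 37 °C, then detergent for 2 h at RT in the dark. Read as OD550 minus OD650.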

Escherichia coli = test: Antibacterial activity against Escherichia coli after 18 to 22 hrs by […]; assay type: functional
[2] = Antiproliferative activity against human Hep2 cells assessed as cell survival fraction at 0.05 ug/mL after 24 hrs by MTT assay; assay type: cell-based; settings: HEp-2 cells, read-out: Survival; how it was run: as §1
Staphylococcus aureus = test: Antibacterial activity against Staphylococcus aureus after 18 to 22 hrs by […]; assay type: functional
Proteus vulgaris = test: Antibacterial activity against Proteus vulgaris after 18 to 22 hrs by […]; assay type: functional
Candida albicans = test: Antifungal activity against 10 strains of Candida albicans after 24 hrs by […]; assay type: functional
Klebsiella aerogenes = test: Antibacterial activity against Enterobacter aerogenes after 18 to 22 hrs by […]; assay type: functional
[3] = Cytotoxicity against human Hep2 cells assessed as cell survival fraction at 10 ug/mL after 24 hrs by trypan blue exclusion method; assay type: cell-based; settings: HEp-2 cells, read-out: Survival
How it was run: (§2)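 Hep2 cells grown in DMEM + 10% FBS + 1% pen/strep at 37 °C, 5% CO2, used at 60–70% confluency. Exponential-phase cells (1 × 10^5/mL) incubated 24 h with six concentrations (100–0.05), final DMSO ≤0.5%. Controls were cells alone or cells + DMSO, with 1 mM sodium nitroprusside as positive control. Cells scraped off, mixed 1:1 with 0.4% trypan blue and counted on a hemocytometer by two operators. Blue cells were scored dead; results given as % viable cells.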

Candida tropicalis = test: Antifungal activity against 4 strains of Candida tropicalis after 24 hrs by […]; assay type: functional
[4] = Antiproliferative activity against human Hep2 cells assessed as cell survival fraction at 10 ug/mL after 24 hrs by MTT assay; assay type: cell-based; settings: HEp-2 cells, read-out: Survival; how it was run: as §1
[5] = Antiproliferative activity against human Hep2 cells assessed as cell survival fraction at 50 ug/mL after 24 hrs by MTT assay; assay type: cell-based; settings: HEp-2 cells, read-out: Survival; how it was run: as §1
HEp-2 [6] = test: Cytotoxicity against human Hep2 cells assessed as cell survival fraction after 24 hrs by trypan blue exclusion method; assay type: cell-based; settings: HEp-2, 24 h
How it was run: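 Hep2 cells in DMEM with 10% FBS and 1% penicillin-streptomycin, at 37 °C, 5% CO2, grown to 60–70% confluency. Seeded at 1 × 10^5/mL and exposed 24 h to six concentrations ([…]); DMSO ≤0.5%. Controls were cells alone, cells with DMSO, and 1 mM nitroprusside. Scraped cells mixed 1:1 with 0.4% trypan blue; blue cells counted as dead by hemocytometer, two operators. EC50 from ≥3 independent experiments.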

[7] = Cytotoxicity against human Hep2 cells assessed as cell survival fraction at 0.05 ug/mL after 24 hrs by trypan blue exclusion method; assay type: cell-based; settings: HEp-2 cells, read-out: Survival; how it was run: as §2
Enterococcus faecalis = test: Antibacterial activity against Enterococcus faecalis after 18 to 22 hrs by […]; assay type: functional
HEp-2 [8] = test: Antiproliferative activity against human Hep2 cells assessed as cell survival fraction after 24 hrs by MTT assay; assay type: cell-based; settings: HEp-2, 24 h
How it was run: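 Hep2 laryngeal carcinoma cells seeded in triplicate at 1 × 10^5/well in serum-free DMEM. Exposed 24 h at 37 °C, 5% CO2, to six concentrations ([…]); DMSO ≤0.5%. MTT reagent added for 2 h at 37 °C, then detergent for 2 h at room temperature in the dark. OD550 minus OD650 read. EC50 from ≥3 independent experiments.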

Candida parapsilosis = test: Antifungal activity against 4 strains of Candida parapsilosis after 24 hrs by […]; assay type: functional; settings: Lodderomyces parapsilosis
[9] = Cytotoxicity against human Hep2 cells assessed as cell survival fraction at 0.5 ug/mL after 24 hrs by trypan blue exclusion method; assay type: cell-based; settings: HEp-2 cells, read-out: Survival; how it was run: as §2
Pichia kudriavzevii = test: Antifungal activity against 3 strains of Candida krusei after 24 hrs by […]; assay type: functional
[Candida] sake = Antifungal activity against 2 strains of Candida sake after 24 hrs by […]; assay type: functional; settings: Fermentozyma sake
[10] = Antiproliferative activity against human Hep2 cells assessed as cell survival fraction at 100 ug/mL after 24 hrs by MTT assay; assay type: cell-based; settings: HEp-2 cells, read-out: Survival; how it was run: as §1
Klebsiella pneumoniae = test: Antibacterial activity against Klebsiella pneumoniae after 18 to 22 hrs by […]; assay type: functional
[11] = Cytotoxicity against human Hep2 cells assessed as cell survival fraction at 50 ug/mL after 24 hrs by trypan blue exclusion method; assay type: cell-based; settings: HEp-2 cells, read-out: Survival; how it was run: as §2
Streptococcus pyogenes = test: Antibacterial activity against Streptococcus pyogenes after 18 to 22 hrs by […]; assay type: functional
[12] = Cytotoxicity against human Hep2 cells assessed as cell survival fraction at 100 ug/mL after 24 hrs by trypan blue exclusion method; assay type: cell-based; settings: HEp-2 cells, read-out: Survival; how it was run: as §2
Staphylococcus warneri = test: Antibacterial activity against Staphylococcus warneri after 18 to 22 hrs by […]; assay type: functional
Nakaseomyces glabratus = test: Antifungal activity against 4 strains of Candida glabrata after 24 hrs by […]; assay type: functional
[13] = Cytotoxicity against human Hep2 cells assessed as cell survival fraction at 5 ug/mL after 24 hrs by trypan blue exclusion method; assay type: cell-based; settings: HEp-2 cells, read-out: Survival; how it was run: as §2
[14] = Antiproliferative activity against human Hep2 cells assessed as cell survival fraction at 5 ug/mL after 24 hrs by MTT assay; assay type: cell-based; settings: HEp-2 cells, read-out: Survival; how it was run: as §1

CC1CCC/C1=N\Nc1nc(-c2ccc(I)cc2)cs1 (configuration not stated)
viability at 24 h, 0.5 ug/mL [1]: 90%
MIC (Escherichia coli): 32 µg/mL (≈ 80.5 µM)
viability at 24 h, 0.05 ug/mL [2]: 100%
MIC (Staphylococcus aureus): 32 µg/mL (≈ 80.5 µM)
MIC (Proteus vulgaris): 32 µg/mL (≈ 80.5 µM)
MIC (Candida albicans): 0.25 µg/mL (≈ 0.629 µM)
MIC (Klebsiella aerogenes): > 128 µg/mL
viability at 24 h, 10 ug/mL [3]: 70%
MIC (Candida tropicalis): 0.5 µg/mL (≈ 1.26 µM)
viability at 24 h, 10 ug/mL [4]: 36%
viability at 24 h, 50 ug/mL [5]: 12%
EC50 (HEp-2 [6]): 30 µg/mL (≈ 75.5 µM)
viability at 24 h, 0.05 ug/mL [7]: 92%
MIC (Enterococcus faecalis): 32 µg/mL (≈ 80.5 µM)
EC50 (HEp-2 [8]): 30 µg/mL (≈ 75.5 µM)
MIC (Candida parapsilosis): 2 µg/mL (≈ 5.03 µM)
viability at 24 h, 0.5 ug/mL [9]: 89%
MIC (Pichia kudriavzevii): 2 µg/mL (≈ 5.03 µM)
MIC ([Candida] sake): 32 µg/mL (≈ 80.5 µM)
viability at 24 h, 100 ug/mL [10]: 6%
MIC (Klebsiella pneumoniae): > 128 µg/mL
viability at 24 h, 50 ug/mL [11]: 0%
MIC (Streptococcus pyogenes): 8 µg/mL (≈ 20.1 µM)
viability at 24 h, 100 ug/mL [12]: 0%
MIC (Staphylococcus warneri): 32 µg/mL (≈ 80.5 µM)
MIC (Nakaseomyces glabratus): 2 µg/mL (≈ 5.03 µM)
viability at 24 h, 5 ug/mL [13]: 67%
viability at 24 h, 5 ug/mL [14]: 60%

CCC(CC)=NNc1nc(-c2ccc(I)cc2)cs1
viability at 24 h, 0.5 ug/mL [1]: 92%
MIC (Escherichia coli): 32 µg/mL (≈ 83.1 µM)
viability at 24 h, 0.05 ug/mL [2]: 95%
MIC (Staphylococcus aureus): > 128 µg/mL
MIC (Proteus vulgaris): 32 µg/mL (≈ 83.1 µM)
MIC (Candida albicans): 0.25 µg/mL (≈ 0.649 µM)
MIC (Klebsiella aerogenes): 16 µg/mL (≈ 41.5 µM)
viability at 24 h, 10 ug/mL [3]: 67%
MIC (Candida tropicalis): 0.5 µg/mL (≈ 1.3 µM)
viability at 24 h, 10 ug/mL [4]: 90%
viability at 24 h, 50 ug/mL [5]: 45%
viability at 24 h, 0.05 ug/mL [7]: 92%
MIC (Enterococcus faecalis): 32 µg/mL (≈ 83.1 µM)
EC50 (HEp-2 [8]): 50 µg/mL (≈ 130 µM)
MIC (Candida parapsilosis): 2 µg/mL (≈ 5.19 µM)
viability at 24 h, 0.5 ug/mL [9]: 85%
MIC (Pichia kudriavzevii): 256 µg/mL (≈ 664 µM)
MIC ([Candida] sake): 256 µg/mL (≈ 664 µM)
viability at 24 h, 100 ug/mL [10]: 10%
MIC (Klebsiella pneumoniae): 16 µg/mL (≈ 41.5 µM)
viability at 24 h, 50 ug/mL [11]: 63%
MIC (Streptococcus pyogenes): 32 µg/mL (≈ 83.1 µM)
viability at 24 h, 100 ug/mL [12]: 58%
MIC (Staphylococcus warneri): 32 µg/mL (≈ 83.1 µM)
MIC (Nakaseomyces glabratus): 2 µg/mL (≈ 5.19 µM)
viability at 24 h, 5 ug/mL [13]: 80%
viability at 24 h, 5 ug/mL [14]: 90%

CCC/C(C)=N/Nc1nc(-c2ccc(I)cc2)cs1
viability at 24 h, 0.5 ug/mL [1]: 98%
MIC (Escherichia coli): > 128 µg/mL
viability at 24 h, 0.05 ug/mL [2]: 100%
MIC (Staphylococcus aureus): 32 µg/mL (≈ 83.1 µM)
MIC (Proteus vulgaris): > 128 µg/mL
MIC (Candida albicans): 0.25 µg/mL (≈ 0.649 µM)
MIC (Klebsiella aerogenes): > 128 µg/mL
viability at 24 h, 10 ug/mL [3]: 60%
MIC (Candida tropicalis): 0.5 µg/mL (≈ 1.3 µM)
viability at 24 h, 10 ug/mL [4]: 68%
viability at 24 h, 50 ug/mL [5]: 62%
viability at 24 h, 0.05 ug/mL [7]: 92%
MIC (Enterococcus faecalis): 32 µg/mL (≈ 83.1 µM)
EC50 (HEp-2 [8]): 45 µg/mL (≈ 117 µM)
MIC (Candida parapsilosis): 2 µg/mL (≈ 5.19 µM)
viability at 24 h, 0.5 ug/mL [9]: 75%
MIC (Pichia kudriavzevii): 4 µg/mL (≈ 10.4 µM)
MIC ([Candida] sake): 32 µg/mL (≈ 83.1 µM)
viability at 24 h, 100 ug/mL [10]: 0%
MIC (Klebsiella pneumoniae): 32 µg/mL (≈ 83.1 µM)
viability at 24 h, 50 ug/mL [11]: 63%
MIC (Streptococcus pyogenes): 4 µg/mL (≈ 10.4 µM)
viability at 24 h, 100 ug/mL [12]: 60%
MIC (Staphylococcus warneri): 32 µg/mL (≈ 83.1 µM)
MIC (Nakaseomyces glabratus): 2 µg/mL (≈ 5.19 µM)
viability at 24 h, 5 ug/mL [13]: 65%
viability at 24 h, 5 ug/mL [14]: 72%

Clc1ccccc1C(c1ccccc1)(c1ccccc1)n1ccnc1 [CLOTRIMAZOLE]
viability at 24 h, 0.5 ug/mL [1]: 85%
viability at 24 h, 0.05 ug/mL [2]: 100%
MIC (Candida albicans): 2 µg/mL (≈ 5.8 µM)
viability at 24 h, 10 ug/mL [3]: 68%
MIC (Candida tropicalis): 1 µg/mL (≈ 2.9 µM)
viability at 24 h, 10 ug/mL [4]: 70%
viability at 24 h, 50 ug/mL [5]: 32%
EC50 (HEp-2 [6]): 40 µg/mL (≈ 116 µM)
viability at 24 h, 0.05 ug/mL [7]: 100%
EC50 (HEp-2 [8]): 48 µg/mL (≈ 139 µM)
MIC (Candida parapsilosis): 0.5 µg/mL (≈ 1.45 µM)
viability at 24 h, 0.5 ug/mL [9]: 87%
MIC (Pichia kudriavzevii): 2 µg/mL (≈ 5.8 µM)
MIC ([Candida] sake): 2 µg/mL (≈ 5.8 µM)
viability at 24 h, 100 ug/mL [10]: 20%
viability at 24 h, 50 ug/mL [11]: 20%
viability at 24 h, 100 ug/mL [12]: 10%
MIC (Nakaseomyces glabratus): 0.25 µg/mL (≈ 0.725 µM)
viability at 24 h, 5 ug/mL [13]: 70%
viability at 24 h, 5 ug/mL [14]: 82%
